Test results as given in ChEMBL document CHEMBL1155144, “Cytoplasmic-membrane anchoring of a class A beta-lactamase and its capacity in manifesting antibiotic resistance” (2007).
Converted amounts (≈) assume the structure as drawn.

Legend:
Format in all cases: functional
Escherichia coli [1] = test: Antimicrobial activity against Escherichia coli JM83 harboring pACYC184-ATEM by serial dilution method
Procedure, shortened: (§1)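 Broth serial dilution in LB medium, microtitre format; inoculum 5 x 10^5 CFU/ml; incubated with antibiotic overnight at 37°C; MIC read after overnight growth.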

Escherichia coli [2] = test: Antimicrobial activity against Escherichia coli JM83 by serial dilution method; procedure, shortened: as §1
Escherichia coli [3] = test: Antimicrobial activity against Escherichia coli JM83 harboring pACYC184-TEM by serial dilution method; procedure, shortened: as §1

Compound	MIC (Escherichia coli [1]) [µg/mL]	MIC (Escherichia coli [2]) [µg/mL]	MIC (Escherichia coli [3]) [µg/mL]
CC1(C)S[C@@H]2[C@H](NC(=O)[C@H](N)c3ccccc3)C(=O)N2[C@H]1C(=O)O [AMPICILLIN]	4000 (≈ 11400 µM)	4 (≈ 11.4 µM)	4000 (≈ 11400 µM)
CC(C)(O/N=C(\C(=O)N[C@@H]1C(=O)N2C(C(=O)[O-])=C(C[n+]3ccccc3)CS[C@H]12)c1csc(N)n1)C(=O)O [CEFTAZIDIME]	0.3 (≈ 0.549 µM)	0.3 (≈ 0.549 µM)	0.3 (≈ 0.549 µM)
O=C(Cc1cccs1)N[C@@H]1C(=O)N2C(C(=O)[O-])=C(C[n+]3ccccc3)CS[C@H]12 [CEPHALORIDINE]	32 (≈ 77 µM)	2 (≈ 4.81 µM)	32 (≈ 77 µM)
CC(=O)OCC1=C(C(=O)O)N2C(=O)[C@@H](NC(=O)Cc3cccs3)[C@H]2SC1 [CEPHALOTHIN]	64 (≈ 161 µM)	4 (≈ 10.1 µM)	64 (≈ 161 µM)
Cc1onc(-c2ccccc2)c1C(=O)N[C@@H]1C(=O)N2[C@@H]1SC(C)(C)[C@@H]2C(=O)O [OXACILLIN]	8000 (≈ 19900 µM)	2 (≈ 4.98 µM)	64 (≈ 159 µM)
